{
  "source": "paper PMC4835239",
  "about": "(Leukemia & lymphoma, 2015)",
  "key": {"[1]": {"system": "CLL", "conditions": "patients with CLL; cited from earlier work"}, "[2]": {"system": "patients with relapsed/refractory CLL or small lymphocytic lymphoma (SLL)", "experiment": "Phase I dose-escalation trial: toxicity assessment", "type": "in vivo"}, "[3]": {"system": "relapsed/refractory CLL or small lymphocytic lymphoma (SLL)", "experiment": "Response assessment by IWCLL 2008 criteria", "type": "in vivo, human", "conditions": "all patients"}, "[4]": {"system": "chymotrypsin-like proteasome activity of CLL cells", "experiment": "Proteasome activity assay in CLL cells from patient samples", "type": "in vivo, human", "method_in_brief": "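Chymotrypsin-like proteasome activity was measured in CLL cells from patient whole blood with a validated commercial assay. Samples were taken at screening, pre- and post-dose day 1, pre-dose day 2, and pre- and post-dose days 8 and 9 of cycle 1. Dosing was a 30-min IV infusion, 20 mg/m2 on days 1–2, then 27, 36, 45 or 56 mg/m2 by cohort from day 8.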"}, "[5]": {"system": "CLL cells", "conditions": "cited from earlier work"}, "[6]": {"system": "myeloma cells", "conditions": "bortezomib; cited from earlier work"}, "[7]": {"system": "CLL cells", "conditions": "bortezomib; cited from earlier work"}},
  "note": "“Also recorded” adds a separate entry of the source.",
  "data": [
    {"molecule": "CC(C)C[C@H](NC(=O)[C@H](Cc1ccccc1)NC(=O)c1cnccn1)B(O)O", "note": "[bortezomib]", "values": [
      {"measurement": "Objective clinical responses", "setting": "[1]", "value": "no objective clinical responses"}
    ]},
    {"molecule": "CC(C)C[C@H](NC(=O)[C@H](CCc1ccccc1)NC(=O)CN1CCOCC1)C(=O)N[C@@H](Cc1ccccc1)C(=O)N[C@@H](CC(C)C)C(=O)[C@@]1(C)CO1", "note": "[Carfilzomib]", "values": [
      {"measurement": "Maximum tolerated dose (MTD)", "setting": "[2]; doses up to 56 mg/m^2 twice weekly for 3 weeks of a 4 week cycle", "value": "No maximum tolerated dose of carfilzomib was identified"},
      {"measurement": "Dyspnea, incidence", "setting": "[2]; grade 3, total n=19", "value": "1 number of patients"},
      {"measurement": "Febrile neutropenia, incidence", "setting": "[2]; grade 3, total n=19", "value": "1 number of patients"},
      {"measurement": "Grade of electrolyte disturbances", "setting": "[2]; human, in vivo", "value": "≤ 2", "unit": "grade"},
      {"measurement": "Infusion reaction or tumor lysis syndrome", "setting": "[2]; in vivo", "value": "No patient experienced an infusion reaction or tumor lysis syndrome"},
      {"measurement": "Objective partial or complete responses (IWCLL 2008)", "setting": "[3]", "value": "No objective partial or complete responses were observed"},
      {"measurement": "Chymotrypsin-like proteasome activity", "setting": "[4]; by 24 hours after dosing", "value": "partially recovered; also recorded: recovered partially"},
      {"measurement": "Chymotrypsin-like proteasome activity", "setting": "[4]; by day 8", "value": "rebound higher than pretreatment levels; also recorded: completely"},
      {"measurement": "Cytotoxicity against CLL cells in vitro", "setting": "[5]", "value": "significant cytotoxicity"},
      {"measurement": "Effect of human serum on cytotoxic activity against CLL cells", "setting": "[5]; human versus fetal bovine serum", "value": "unaffected by human serum"}
    ]},
    {"molecule": "O=c1c(O)c(-c2ccc(O)c(O)c2)oc2cc(O)cc(O)c12", "note": "[quercetin]", "values": [
      {"measurement": "Level of quercetin required to inhibit apoptosis", "setting": "[6]", "value": 40, "unit": "μm"},
      {"measurement": "Level of quercetin required to inhibit apoptosis", "setting": "[7]", "value": 20, "unit": "μm"}
    ]}
  ]
}
